Measurements taken from ChEMBL document CHEMBL1139798, “Synthesis of chlorogenic acid derivatives with promising antifungal activity” (Bioorg Med Chem, 2007).
In brackets after ≈: the same amount, converted by molar mass.

Legend:
Aspergillus fumigatus = experiment: Antifungal activity against Aspergillus fumigatus ATCC 13073 after 48 hrs; format: functional; conditions: ATCC 13073, 48 h
Summary of the method: (§1)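 Broth dilution following NCCLS guidelines. Final compound concentrations ran from 0.12 to 64. MIC was taken as the lowest concentration giving 80% inhibition of growth relative to the drug-free control.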

Cryptococcus neoformans = experiment: Antifungal activity against Cryptococcus neoformans ATCC 32045 after 48 to 72 hrs; format: functional; summary of the method: as §1
[1] = Lethality in brine shrimp at 100 ug/ml; format: organism-based; conditions: artemia, in vivo; read-out: Activity
Candida albicans = experiment: Antifungal activity against Candida albicans ATCC 90028 after 18 to 24 hrs; format: functional; summary of the method: as §1
Pichia kudriavzevii = experiment: Antifungal activity against Candida krusei ATCC 6258; format: functional

SMILES	MIC (Aspergillus fumigatus) [µg/mL]	MIC (Cryptococcus neoformans) [µg/mL]	mortality at 100 ug/ml [1] [%]	MIC (Candida albicans) [µg/mL]	MIC (Pichia kudriavzevii) [µg/mL]
CCCCCCCCOc1ccc(NC(=O)C(CCCNC(=O)OC(C)(C)C)NC(=O)[C@]2(O)C[C@@H](O)[C@@H](O)[C@H](OC(=O)CCc3ccc(O)c(O)c3)C2)cc1 (stereo not given in full)	> 64	4 (≈ 5.17 µM)	21.1	> 64	–
CCCCCCCCOc1ccc(NC(=O)C(CCCN)NC(=O)[C@]2(O)C[C@@H](O)[C@@H](O)[C@H](OC(=O)CCc3ccc(O)c(O)c3)C2)cc1 (stereo not given in full)	64 (≈ 95 µM)	8 (≈ 11.9 µM)	10.5	16 (≈ 23.7 µM)	–
CCCCCCCCOc1ccc(NC(=O)C(CCCNC(=O)OC(C)(C)C)NC(=O)[C@@]2(O)C[C@@H](OC(=O)/C=C/c3ccc(O)cc3)[C@@H]3OC(C)(C)O[C@@H]3C2)cc1 (stereo not given in full)	> 64	> 64	0	> 64	–
CCCCCCCCOc1ccc(NC(=O)C(CCCNC(=O)OC(C)(C)C)NC(=O)[C@]2(O)C[C@@H](O)[C@@H](O)[C@H](OC(=O)/C=C/c3ccc(O)cc3)C2)cc1 (stereo not given in full)	> 64	> 64	31.6	> 64	–
CCCCCCCCOc1ccc(NC(=O)[C@@]2(O)C[C@@H](OC(=O)/C=C/c3ccc(O)c(O)c3)[C@@H]3OC(C)(C)O[C@@H]3C2)cc1	> 64	2 (≈ 3.35 µM)	100	16 (≈ 26.8 µM)	–
CCCCCCCCOc1ccc(NC(=O)C(NC(=O)[C@@]2(O)C[C@@H](OC(=O)/C=C/c3ccc(O)c(O)c3)[C@@H]3OC(C)(C)O[C@@H]3C2)C(C)OC(C)(C)C)cc1 (stereo not given in full)	> 64	4 (≈ 5.3 µM)	6.2	32 (≈ 42.4 µM)	–
CCCCCCCCOc1ccc(NC(=O)C(CC(=O)OC(C)(C)C)NC(=O)[C@]2(O)C[C@@H](O)[C@@H](O)[C@H](OC(=O)/C=C/c3ccc(O)c(O)c3)C2)cc1 (stereo not given in full)	> 64	2 (≈ 2.74 µM)	37.5	2 (≈ 2.74 µM)	–
CCCCCCCCOc1ccc(NC(=O)C(COC(C)(C)C)NC(=O)[C@]2(O)C[C@@H](O)[C@@H](O)[C@H](OC(=O)/C=C/c3ccc(O)c(O)c3)C2)cc1 (stereo not given in full)	> 64	2 (≈ 2.85 µM)	31.1	4 (≈ 5.71 µM)	–
CCCCCCCCOc1ccc(NC(=O)C(CCCNC(=O)OC(C)(C)C)NC(=O)[C@]2(O)C[C@@H](O)[C@@H](O)[C@H](OC(=O)/C=C/c3ccc(O)c(O)c3)C2)cc1 (stereo not given in full)	> 64	1 (≈ 1.3 µM)	25	2 (≈ 2.59 µM)	–
CCCCCCCCOc1ccc(NC(=O)C(CCCN)NC(=O)[C@]2(O)C[C@@H](O)[C@@H](O)[C@H](OC(=O)/C=C/c3ccc(O)cc3)C2)cc1 (stereo not given in full)	32 (≈ 48.8 µM)	4 (≈ 6.1 µM)	100	8 (≈ 12.2 µM)	–
CCCCCCCCOc1ccc(NC(=O)C(CC(=O)OC(C)(C)C)NC(=O)[C@@]2(O)C[C@@H](OC(=O)/C=C/c3ccc(O)c(O)c3)[C@@H]3OC(C)(C)O[C@@H]3C2)cc1 (stereo not given in full)	> 64	2 (≈ 2.6 µM)	56.2	> 64	–
CCCCCCCCOc1ccc(NC(=O)C(CCCNC(=O)OC(C)(C)C)NC(=O)[C@@]2(O)C[C@@H](OC(=O)/C=C/c3ccc(O)c(O)c3)[C@@H]3OC(C)(C)O[C@@H]3C2)cc1 (stereo not given in full)	> 64	2 (≈ 2.46 µM)	12.5	> 64	–
CCCCCCCCOc1ccc(NC(=O)C(NC(=O)[C@]2(O)C[C@@H](O)[C@@H](O)[C@H](OC(=O)/C=C/c3ccc(O)c(O)c3)C2)C(C)O)cc1 (stereo not given in full)	> 64	2 (≈ 3.04 µM)	12.5	8 (≈ 12.1 µM)	2 (≈ 3.04 µM)
CCCCCCCCOc1ccc(NC(=O)C(CCCN)NC(=O)[C@]2(O)C[C@@H](O)[C@@H](O)[C@H](OC(=O)/C=C/c3ccc(O)c(O)c3)C2)cc1 (stereo not given in full)	16 (≈ 23.8 µM)	1 (≈ 1.49 µM)	37.5	4 (≈ 5.95 µM)	–
CCCCCCCCOc1ccc(NC(=O)C(CO)NC(=O)[C@]2(O)C[C@@H](O)[C@@H](O)[C@H](OC(=O)/C=C/c3ccc(O)c(O)c3)C2)cc1 (stereo not given in full)	> 64	4 (≈ 6.2 µM)	18.8	> 64	–
CCCCCCCCOc1ccc(NC(=O)C(NC(=O)[C@]2(O)C[C@@H](O)[C@@H](O)[C@H](OC(=O)/C=C/c3ccc(O)c(O)c3)C2)C(C)OC(C)(C)C)cc1 (stereo not given in full)	> 64	1 (≈ 1.4 µM)	50	2 (≈ 2.8 µM)	2 (≈ 2.8 µM)
CCCCCCCCOc1ccc(NC(=O)C(CC(=O)O)NC(=O)[C@]2(O)C[C@@H](O)[C@@H](O)[C@H](OC(=O)/C=C/c3ccc(O)c(O)c3)C2)cc1 (stereo not given in full)	> 64	16 (≈ 23.8 µM)	6.3	64 (≈ 95.1 µM)	–
CCCCCCCCOc1ccc(NC(=O)C(COC(C)(C)C)NC(=O)[C@@]2(O)C[C@@H](OC(=O)/C=C/c3ccc(O)c(O)c3)[C@@H]3OC(C)(C)O[C@@H]3C2)cc1 (stereo not given in full)	> 64	2 (≈ 2.7 µM)	31.3	32 (≈ 43.2 µM)	–
CCCCCCCCOc1ccc(NC(=O)[C@]2(O)C[C@@H](O)[C@@H](O)[C@H](OC(=O)/C=C/c3ccc(O)c(O)c3)C2)cc1	> 64	2 (≈ 3.59 µM)	50	8 (≈ 14.3 µM)	–
C[C@@H]1[C@H](O)[C@@H](C)/C=C/C=C/C=C/C=C/C=C/C=C/C=C/[C@H](O[C@@H]2O[C@H](C)[C@@H](O)[C@H](N)[C@@H]2O)C[C@@H]2O[C@](O)(C[C@@H](O)C[C@@H](O)[C@H](O)CC[C@@H](O)C[C@@H](O)CC(=O)O[C@H]1C)C[C@H](O)[C@H]2C(=O)O [AMPHOTERICIN B]	–	–	–	0.5 (≈ 0.541 µM)	–
O=C(/C=C/c1ccc(O)c(O)c1)O[C@@H]1C[C@](O)(C(=O)O)C[C@@H](O)[C@H]1O [CHLOROGENIC ACID]	–	–	100	> 64	> 64
OC(Cn1cncn1)(Cn1cncn1)c1ccc(F)cc1F [FLUCONAZOLE]	> 64	0.5 (≈ 1.63 µM)	–	0.25 (≈ 0.816 µM)	–
